STAT3 act: increases IL-6 driven STAT3 reporter signal. U3A cells, IL-6 STAT3-luciferase reporter, luminescence; 100% = signal with IL-6 EC80 alone. activation (% of control), % at 5.6 µM. hit rate 0.91% among 190,000. AID 871;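 active means activation above the screen-wide mean of compound activation plus 3 SD, cut at about 130% in these data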;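 further: 0% = background luminescence of wells with medium and substrate only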
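Material: STAT1-lacking human U3A cells, STAT3 luciferase reporter | Benchmarks: IL-6-only wells as 100% reference | Probe or stimulus: IL-6 (33 ng/mL) | Timing: Compound 1 h, then IL-6 6 h at 37 °C | Detection: Luminescence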
APP 5'UTR act: activates APP 5'UTR luciferase reporter; SH-SY5Y APP 5'UTR luciferase reporter, luminescence; zero percent = DMSO vehicle wells; AID 1276; hit rate 1% among 190,000; activation, % at 2 µM;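 active means activation above a set limit, based on mean plus 3 SD of controls, cut at about 140% in these data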
STAT3 inh: STAT3 signaling inhibition; inhibition, % at 5.5 µM; U3A cells, IL-6 STAT3-luciferase reporter, luminescence; host cell line lacks STAT1; hit rate 0.89% among 190,000; AID 862;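 active means inhibition above the mean inhibition across all screened compounds plus 3 SD, cut at about 44% in these data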;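 further: 0% = DMSO only wells and 100% = 100 µM nifuroxazide control wells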
STAT1 inh: STAT1 signaling inhibition. NIH 3T3 STAT1-luciferase reporter, IFN-gamma, luminescence. inhibition, % at 5.5 µM. hit rate 0.35% among 200,000;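 active means inhibition above a set limit, the mean inhibition across all tested compounds plus 3 SD, cut at about 34% in these data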;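 further: 0% = IFN-gamma with DMSO and 100% = IFN-gamma with 300 µM nifuroxazide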
STAT1 act: STAT1 signaling activation; NIH 3T3 STAT1-luciferase reporter, IFN-gamma, luminescence; 100% = IFN-gamma alone, no compound; activation (% of control), % at 5.5 µM; hit rate 2.6% among 200,000;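 active means activation above the screen-wide mean activation plus 3 SD, cut at about 130% in these data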;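 further: raw ratio to IFN-gamma control signal so 100% means no change and 0% no light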
NF-kB expr up: compounds increasing NF-kB expression in human neuronal cells; hit rate 1.6% among 190,000; fold change at 12.5 µM; NF-kB reporter expression; stronger effect = higher value; in the data active means fold change above about 3.3
STAT1 activ conf: STAT1 activation, confirmation assay; shares compounds with STAT1 act; NIH 3T3 STAT1-luciferase reporter, IFN-gamma potentiation, luminescence; 100% = IFN-gamma EC80 alone, no compound; activation (% of control), % at 5.7 µM; hit rate 97% among 1,200; AID 1262;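 active means activation above a set limit carried over from the earlier primary STAT1 screen, cut at about 140% in these data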;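 further: simple ratio to median IFN-gamma plus DMSO wells so 0% means no light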
NFkB act STAT1ct: counter-screen for STAT1 activators: NF-kappaB activation; hit rate 43% among 1,200; HEK293T NF-kB luciferase reporter, TNF-alpha stimulated, luminescence; 100% = TNF-alpha with vehicle only; activation (% of control), % at 5.7 µM; shares compounds with STAT1 act;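 active means activation above the mean of solvent-only control wells plus 3 SD, set per campaign, cut at about 130% in these data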;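 further: TNF-alpha given at a submaximal dose yielding about 80% of full reporter signal; values are well signal over median control so 100% means no change and 0% no light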
STAT3 act 2: human STAT3 activation in STAT1 activator counter-screen | shares compounds with STAT1 act | U3A cells STAT3-luciferase reporter, IL-6, luminescence; cells lack STAT1; 100 = IL-6 alone, no compound effect | activation (% of control), % at 5.7 µM | hit rate 46% among 1,200 | AID 1316;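 active means activation above the solvent-only control well mean plus 3 SD, set per plate batch, cut at about 110% in these data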;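 further: 0% = no luminescence and 100% = median IL-6 plus DMSO wells; higher means more STAT3 reporter activation so hits are non-selective activators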
* = called active by the depositor; x = not tested or not shown. In the library only some 5.1% were active in any assay of this set; here they are far more common.

SMILES	STAT3 act	APP 5'UTR act	STAT3 inh	STAT1 inh	STAT1 act	NF-kB expr up	STAT1 activ conf	NFkB act STAT1ct	STAT3 act 2
CC(/C=N/Nc1nc2ccccc2[nH]1)=C\c1ccccc1	84.2	172.4*	14.4	-101.3	192.3*	8.6*	246.2*	138.9*	114.2*
CCN1C(=S)SC(=O)C1=C1C=C(C)N(Cc2ccco2)C(C)=C1	114.0	122.0	-9.6	-103.6	197.8*	3.05	277.9*	150.8*	126.5*
Cc1cccc(OCCN2CSC(=S)N(C)C2)c1	98.8	12.2	4.9	2.8	97.4	1.66	x	x	x
CC(NC(=O)COc1ccc(-c2nnco2)cc1)c1ccc(Cl)cc1Cl (stereo not given)	95.8	7.3	4.3	0.9	99.2	0.83	x	x	x
Clc1ccc(-n2nnc(-c3cccnc3)n2)cc1Cl	x	51.2	x	-61.8	159.3*	2.31	149.2*	125.2	107.8
COc1cccc(Nc2ncnc3nc[nH]c23)c1	97.0	29.4	8.9	-6.3	105.6	1.83	x	x	x
O=C(O)/C=C\C(=O)Nc1ccccc1C#Cc1ccc(Br)cc1	110.5	157.8*	-1.9	-65.4	158.8*	7.96*	130.7*	129.9	95.4
C=CCNc1ncnc2c1cnn2-c1ccc(OC)cc1	71.4	148.5*	36.5	-84.7	177.7*	4.54*	233.9*	126.0	107.6
CCc1ccc(C2=NN(S(C)(=O)=O)C(c3cccs3)C2)cc1 (stereo not given)	126.1	182.4*	-27.0	-61.5	156.5*	8.37*	217.8*	142.0*	128.5*
Cc1ccc(C(=O)C(C)OC(=O)c2ccccc2[N+](=O)[O-])cc1 (stereo not given)	109.5	172.9*	-14.0	-90.7	180.7*	9.63*	213.4*	132.8	127.3*
CC(=O)NC(=S)Nc1ccc(S(=O)(=O)Nc2nc(C)cc(C)n2)cc1	101.4	0.2	4.8	-3.7	101.4	1.14	x	x	x
CC(/C=C/c1ccc(OCc2ccccc2)cc1)=N\O	111.6	94.1	-9.3	-64.9	157.4*	3.1	176.9*	134.2*	112.3*
Nc1nnc(-c2ccccc2[N+](=O)[O-])o1	96.3	14.1	8.5	-12.0	109.3	1	x	x	x
CCCCOC(=O)Nc1ccc2c(C)cc(=O)oc2c1	89.8	137.7*	15.1	-72.0	166.1*	5.82*	196.6*	143.8*	103.7
Cc1cccc(-n2ncc3c(NCCN4CCOCC4)ncnc32)c1	108.0	23.2	-2.0	-8.1	107.4	0.84	x	x	x
Cc1ccc(F)cc1NC(=O)CSc1ncccn1	102.7	-3.5	3.7	-12.6	110.3	1.1	x	x	x
O=C(CSCc1ccccc1)N=Nc1c(O)[nH]c2ccccc12	87.8	6.4	17.4	-4.2	103.8	1.78	x	x	x
CCc1ccc(NC(=O)c2cc(-c3ccc(F)cc3)on2)cc1	88.1	28.0	21.1	-12.9	109.8	1.18	x	x	x
Cc1cc(Cl)ccc1NC(=S)NCc1ccco1	103.5	-11.0	1.6	-1.9	101.8	1.28	x	x	x
CCOC(=O)CSc1nc2ccc(C)cc2cc1C#N	104.6	x	1.8	-62.1	157.4*	4.28*	220.8*	141.7*	106.0
O=C1CN(C(=O)COC(=O)c2cccc(OCc3ccccc3)c2)c2ccccc2N1	111.4	3.8	-13.7	-10.0	109.0	1.27	x	x	x
COc1ccc(-c2csc3ncn(-c4cccc(C)c4)c(=O)c23)cc1OC	99.9	-22.8	5.9	2.1	98.0	0.86	x	x	x
Cc1ccc2nc(SCn3nnc4ccccc4c3=O)[nH]c2c1	124.1	175.0*	-24.0	-70.1	163.2*	3.77*	180.0*	119.5	129.2*
CCOc1ccc2nc(NC(=O)CN3CCN(C)CC3)sc2c1	111.4	12.3	-9.0	-14.5	113.3	1.51	x	x	x
CSc1ccccc1-c1nnc(-c2ccc(Cl)cc2Cl)o1	92.9	5.9	15.8	-25.1	122.4	2.88	x	x	x
SMILES	STAT3 act	APP 5'UTR act	STAT3 inh	STAT1 inh	STAT1 act	NF-kB expr up	STAT1 activ conf	NFkB act STAT1ct	STAT3 act 2
COc1ccc(NC(=O)c2nc3ccccc3s2)cc1	66.6	207.9*	41.5	-68.7	160.7*	7.53*	231.7*	96.2	99.3
N/C(=N\OC(=O)c1ccco1)c1ccc(Br)cc1	89.7	173.1*	15.5	-67.5	161.7*	3.71*	157.8*	122.7	101.6
COc1ccc2nc(NC(=O)Nc3ccccc3)sc2c1	80.8	189.2*	24.1	-115.6	205.2*	9.05*	280.5*	116.7	98.4
CCCCn1c(CNC(=O)C23CC4CC(CC(C4)C2)C3)nnc1SC(C)CC (stereo not given)	97.8	9.2	1.1	-9.6	108.7	0.91	x	x	x
COc1ccccc1NC(=O)Cn1cnc2c(nnn2-c2ccc(C)cc2)c1=O	100.6	6.2	8.5	-1.4	101.5	0.91	x	x	x
CC(=O)c1c(C)[nH]c(C(=O)N(C)C(c2ccccc2)c2ccccc2)c1C	104.2	-16.5	2.9	12.5	88.1	0.74	x	x	x
Cc1ccc(NC(=O)c2ccc(OC(=O)COc3cccc(Cl)c3)cc2)cc1	112.2	110.6	-17.7	-60.4	153.8*	1.64	170.3*	128.7	110.8*
O/N=C/c1ccc(OCc2ccccc2)c(Cl)c1	108.8	116.6	-9.2	-67.7	162.3*	5.38*	203.1*	134.0*	119.3*
CCN1C(=S)SC(=O)C1=C1C=C(C)N(CCO)C(C)=C1	104.8	120.9	-1.4	-59.9	158.0*	2.79	190.2*	128.1	123.6*
Cc1ccc(NC(=O)c2ccccc2Br)cc1S(=O)(=O)N(C)C	94.6	-1.7	8.8	-3.3	102.9	1.59	x	x	x
O=C(O)c1cc(S(=O)(=O)NCc2ccco2)c(Cl)cc1Cl	104.8	14.4	-2.5	-2.1	101.9	1	x	x	x
c1ccc(-c2nc3ccccc3s2)nc1	82.9	123.3	24.4	-63.6	158.3*	4.66*	200.4*	120.9	101.9
CCc1nnc(NC(=O)c2sc3nc4c(cc3c2N)CCCCC4)s1	105.6	70.0	-5.9	-61.0	154.6*	3.37*	187.2*	134.9*	116.6*
COc1ccc(Cc2nnc(-c3ccccc3)o2)cc1	101.7	14.5	9.9	-24.0	121.1	1.49	x	x	x
C/C(=N\NC(=O)c1ccccc1)c1ccc2c(c1)OCO2	112.7	45.0	-6.6	-18.5	117.0	2.07	x	x	x
CCCCn1c(CN(C)Cc2ccccc2)nc2c1c(=O)n(C)c(=O)n2C	76.5	6.8	32.4	22.9	79.0	0.77	x	x	x
Nc1nonc1-c1noc(COc2ccccc2Cl)n1	85.7	187.1*	19.1	-71.6	165.7*	8.77*	218.9*	139.1*	115.9*

Screening results deposited in PubChem BioAssay by several laboratories.
